# From ChEMBL document CHEMBL1122216, “2-(Aminomethyl)phenols, a new class of saluretic agents. 6. Effects of N,O-spiroannulation and subsequent quaternization” (1983)
# How the values were obtained:
# Rattus norvegicus [1] = assay: Antihypertensive activity after po administration of 40 mg/kg dose in spontaneously hypertensive(SH) rats; score is for average value of four animals; type: functional
# Outline: (§1)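 Spontaneously hypertensive rats were scored by the maximum fall in blood pressure: 0, <20 mm; 1, <30 mm; 2, <40 mm; 3, >40 mm Hg.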
# Rattus norvegicus [2] = assay: Antihypertensive activity after administration of 20 mg/kg dose in spontaneously hypertensive(SH) rats; score is for average value of four animals; type: functional; outline: as §1
# Rattus norvegicus [3] = assay: Saluretic property after administration in rats; type: functional
# Outline: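 Rats were housed three per cage, with three cages per dose. Sodium excreted over the first 5 h was scored from the geometric mean: 0, <2 mequiv; ±, >2; 1, <8; 2, <15; 3, <25; 4, <35; 5, <45; 6, <55 mequiv.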
# Canis familiaris [4] = assay: Saluretic property in an anesthetized dog after 5 mg/kg administration; type: functional, Canis lupus familiaris
# Rattus norvegicus [5] = assay: Antihypertensive activity after intraperitoneal administration of 20 mg/kg dose in spontaneously hypertensive(SH) rats; score is for average value of two animals; type: functional; outline: as §1
# Rattus norvegicus [6] = assay: Antihypertensive activity after oral administration of 20 mg/kg dose in spontaneously hypertensive(SH) rats; type: functional; outline: as §1
# Rattus norvegicus [7] = assay: Antihypertensive activity after oral administration of 5 mg/kg dose in spontaneously hypertensive(SH) rats; type: functional; outline: as §1
# Canis familiaris [8] = assay: Saluretic property in a anesthetized dog after 5 mg/kg oral administration; type: functional, Canis lupus familiaris
# Rattus norvegicus [9] = assay: Antihypertensive activity after intraperitoneal administration of 20 mg/kg dose in spontaneously hypertensive(SH) rats; type: functional; outline: as §1
# Rattus norvegicus [10] = assay: Antihypertensive activity after po administration of 5 mg/kg dose in spontaneously hypertensive(SH) rats; score is for average value of two animals; type: functional; outline: as §1
# Canis familiaris [11] = assay: Saluretic property in an average of two anesthetized dog after 5 mg/kg po administration; type: functional, Canis lupus familiaris
# Rattus norvegicus [12] = assay: Antihypertensive activity after administration of 5 mg/kg dose in spontaneously hypertensive(SH) rats; score is for average value of four animals; type: functional; outline: as §1
# Rattus norvegicus [13] = assay: Antihypertensive activity after po administration of 20 mg/kg dose in spontaneously hypertensive(SH) rats; score is for average value of six animals; type: functional; outline: as §1
# Rattus norvegicus [14] = assay: Antihypertensive activity after administration of 20 mg/kg dose in spontaneously hypertensive(SH) rats; score is for average value of two animals; type: functional; outline: as §1
# Rattus norvegicus [15] = assay: Antihypertensive activity after po administration of 20 mg/kg dose in spontaneously hypertensive(SH) rats; Score is for average value of two animals; type: functional; outline: as §1
# Rattus norvegicus [16] = assay: Antihypertensive activity after po administration of 5 mg/kg dose in spontaneously hypertensive(SH) rats; Score is for average value of two animals; type: functional; outline: as §1
# Rattus norvegicus [17] = assay: Antihypertensive activity after po administration of 0.31 mg/kg dose in spontaneously hypertensive(SH) rats; score is for average value of four animals; type: functional; outline: as §1
# Rattus norvegicus [18] = assay: Antihypertensive activity after po administration of 0.08 mg/kg dose in spontaneously hypertensive(SH) rats; score is for average value of four animals; type: functional; outline: as §1
# Canis familiaris [19] = assay: Saluretic property in an anesthetized dog after 5 mg/kg po administration; score is for average of two animals; type: functional, Canis lupus familiaris
# Rattus norvegicus [20] = assay: Antihypertensive activity after oral administration of 0.31 mg/kg dose in spontaneously hypertensive(SH) rats; type: functional; outline: as §1
# Rattus norvegicus [21] = assay: Antihypertensive activity after po administration of 40 mg/kg dose in spontaneously hypertensive(SH) rats; score is for average value of two animals; type: functional; outline: as §1
# Rattus norvegicus [22] = assay: Antihypertensive activity after po administration of 0.31 mg/kg dose in spontaneously hypertensive(SH) rats; Score is for average value of six animals; type: functional; outline: as §1
# Rattus norvegicus [23] = assay: Antihypertensive activity after po administration of 5 mg/kg dose in spontaneously hypertensive(SH) rats; Score is for average value of six animals; type: functional; outline: as §1
# Rattus norvegicus [24] = assay: Antihypertensive activity after po administration of 1.25 mg/kg dose in spontaneously hypertensive(SH) rats; Score is for average value of six animals; type: functional; outline: as §1
# Rattus norvegicus [25] = assay: Antihypertensive activity after po administration of 0.08 mg/kg dose in spontaneously hypertensive(SH) rats; Score is for average value of six animals; type: functional; outline: as §1
structure (smiles),measurement,setting,value
CC(C)(C)c1cc(I)c2c(c1)CNC1(CCCCC1)O2,Antihypertensive score,Rattus norvegicus [1],1
same,Antihypertensive score,Rattus norvegicus [2],0
same,Saluretic score,Rattus norvegicus [3],5
same,Saluretic score,Canis familiaris [4],5
CC(C)(C)c1cc(Cl)c2c(c1)CNC1(CCCCC1)O2,Antihypertensive score,Rattus norvegicus [5],0
same,Saluretic score,Rattus norvegicus [3],3
same,Saluretic score,Canis familiaris [4],5
CN1CCC2(CC1)NCc1cc(C(C)(C)C)cc(Cl)c1O2,Antihypertensive score,Rattus norvegicus [2],0
same,Saluretic score,Rattus norvegicus [3],3
same,Saluretic score,Canis familiaris [4],5
CC(C)(C)c1cc(I)c2c(c1)CNC1(CCC3(CC1)NCc1cc(C(C)(C)C)cc(I)c1O3)O2 (stereo unspecified),Antihypertensive score,Rattus norvegicus [6],2
same,Saluretic score,Rattus norvegicus [3],2
same,Antihypertensive score,Rattus norvegicus [7],0
CC(C)(C)c1cc(I)c2c(c1)C[N+](C)(C)C1(CCC(C(C)(C)C)CC1)O2.[I-] (stereo unspecified),Saluretic score,Canis familiaris [8],0
same,Antihypertensive score,Rattus norvegicus [6],0
same,Antihypertensive score,Rattus norvegicus [9],2
same,Saluretic score,Rattus norvegicus [3],0
CC(C)(C)c1cc(I)c2c(c1)C[N+](C)(C)CO2.[I-],Antihypertensive score,Rattus norvegicus [5],2
same,Antihypertensive score,Rattus norvegicus [10],0
same,Saluretic score,Rattus norvegicus [3],0
CC(C)(C)c1cc(I)c2c(c1)CNC1(CCCCCCCCCCC1)O2,Saluretic score,Canis familiaris [11],2
same,Antihypertensive score,Rattus norvegicus [12],0
same,Antihypertensive score,Rattus norvegicus [2],1
same,Saluretic score,Rattus norvegicus [3],4
CC(C)(C)c1cc(I)c2c(c1)CNC1(CCN(CCc3ccccc3)CC1)O2,Antihypertensive score,Rattus norvegicus [13],1
same,Antihypertensive score,Rattus norvegicus [12],0
same,Saluretic score,Rattus norvegicus [3],4
same,Saluretic score,Canis familiaris [4],5
CC(C)(C)c1cc(I)c2c(c1)CNC1(O2)C2CC3C(C2)C31 (stereo unspecified),Antihypertensive score,Rattus norvegicus [13],2
same,Antihypertensive score,Rattus norvegicus [12],1
same,Saluretic score,Rattus norvegicus [3],5
same,Saluretic score,Canis familiaris [4],5
CC(C)(C)c1cc(I)c2c(c1)C[N+](C)(C)C1(CCNCC1)O2.[Cl-],Antihypertensive score,Rattus norvegicus [5],0
same,Antihypertensive score,Rattus norvegicus [14],0
same,Saluretic score,Rattus norvegicus [3],0
same,Saluretic score,Canis familiaris [4],0
CC1(C)CC(C)(C)CC2(C1)NCc1cc(C(C)(C)C)cc(I)c1O2,Antihypertensive score,Rattus norvegicus [10],0
same,Antihypertensive score,Rattus norvegicus [2],1
same,Saluretic score,Rattus norvegicus [3],4
CC(=O)N1CCC2(CC1)Oc1c(I)cc(C(C)(C)C)cc1C[N+]2(C)C.[I-],Antihypertensive score,Rattus norvegicus [15],2
same,Antihypertensive score,Rattus norvegicus [16],0
same,Saluretic score,Rattus norvegicus [3],0
same,Saluretic score,Canis familiaris [4],0
CC(C)(C)c1cc(I)c2c(c1)C[N+](C)(C)C1(CCCCC1)O2.[I-],Antihypertensive score,Rattus norvegicus [12],2
same,Antihypertensive score,Rattus norvegicus [17],2
same,Antihypertensive score,Rattus norvegicus [18],0
same,Saluretic score,Rattus norvegicus [3],0
same,Saluretic score,Canis familiaris [4],0
CC(C)(C)c1cc(I)c2c(c1)CN(CN1COc3c(I)cc(C(C)(C)C)cc3C1)CO2,Antihypertensive score,Rattus norvegicus [9],0
CC(C)(C)c1cc(I)c2c(c1)C[N+](C)(C)C1(CCCC1)O2.[I-],Antihypertensive score,Rattus norvegicus [5],3
same,Antihypertensive score,Rattus norvegicus [14],0
CC1CCC2(CC1)Oc1c(I)cc(C(C)(C)C)cc1C[N+]2(C)C.[I-] (stereo unspecified),Antihypertensive score,Rattus norvegicus [14],0
CC(C)(C)c1cc(I)c2c(c1)CNC1(CCSCC1)O2,Antihypertensive score,Rattus norvegicus [10],0
same,Antihypertensive score,Rattus norvegicus [14],2
same,Saluretic score,Rattus norvegicus [3],4
same,Saluretic score,Canis familiaris [19],2
CC(C)(C)c1cc(I)c2c(c1)C[N+](C)(C)C(C)(C)O2.[I-],Antihypertensive score,Rattus norvegicus [5],0
CC(C)(C)c1cc(I)c2c(c1)CNC1(CCC(C(=O)O)CC1)O2 (stereo unspecified),Antihypertensive score,Rattus norvegicus [12],2
same,Antihypertensive score,Rattus norvegicus [14],2
same,Saluretic score,Rattus norvegicus [3],4
same,Saluretic score,Canis familiaris [4],5
CC(C)(C)c1cc(Cl)c2c(c1)C[N+](C)(C)C1(CCCCC1)O2.[I-],Antihypertensive score,Rattus norvegicus [5],0.5
same,Antihypertensive score,Rattus norvegicus [14],0
same,Saluretic score,Rattus norvegicus [3],0
CN1CCC2(CC1)NCc1cc(C(C)(C)C)cc(I)c1O2,Antihypertensive score,Rattus norvegicus [5],2
same,Antihypertensive score,Rattus norvegicus [2],1
same,Saluretic score,Rattus norvegicus [3],4
same,Saluretic score,Canis familiaris [4],5
CC(C)(C)c1cc(I)c2c(c1)CNC1(O2)C2CC3CC(C2)CC1C3 (stereo unspecified),Antihypertensive score,Rattus norvegicus [12],0
same,Antihypertensive score,Rattus norvegicus [14],2
same,Saluretic score,Rattus norvegicus [3],3
same,Saluretic score,Canis familiaris [4],0
CC(=O)N1CCC2(CC1)NCc1cc(C(C)(C)C)cc(I)c1O2,Antihypertensive score,Rattus norvegicus [5],0
same,Saluretic score,Canis familiaris [4],4
CC(=O)Oc1cc(C(C)(C)C)cc2c1OC1(CCCCC1)[N+](C)(C)C2.[I-],Saluretic score,Canis familiaris [8],0
same,Antihypertensive score,Rattus norvegicus [20],1
same,Saluretic score,Rattus norvegicus [3],0
same,Antihypertensive score,Rattus norvegicus [7],2
CC(C)(C)c1cc(Cl)c(O)c(CN)c1.Cl,Antihypertensive score,Rattus norvegicus [21],2
same,Antihypertensive score,Rattus norvegicus [14],0
same,Saluretic score,Rattus norvegicus [3],6
same,Saluretic score,Canis familiaris [4],4
CC(C)(C)c1cc(I)c(O)c(CN)c1.Cl,Antihypertensive score,Rattus norvegicus [22],1
same,Antihypertensive score,Rattus norvegicus [23],3
same,Antihypertensive score,Rattus norvegicus [24],2
same,Antihypertensive score,Rattus norvegicus [25],0
same,Saluretic score,Rattus norvegicus [3],6
same,Saluretic score,Canis familiaris [4],6
CC(C)(C)c1cc(I)c2c(c1)CNC1(CCC(C(C)(C)C)CC1)O2 (stereo unspecified),Saluretic score,Canis familiaris [8],5
same,Antihypertensive score,Rattus norvegicus [9],0
same,Saluretic score,Rattus norvegicus [3],4
